Data published in PMC3808079 (Oncogene, 2012).
Ends that are not written are not given here.

Tests used:
LN229 cells [1] = experiment: Cell viability assay; assay type: cell-based, human
LN-Z308 cells [2] = experiment: Colony formation assay; assay type: cell-based, human; conditions: for Colony numbers: drug alone, soft agar, 2 weeks
Summary of the method: (§1)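 Soft-agar assay: 50 000 cells per well in 0.4% agar with 10% FBS in DMEM, plated over a 0.6% agar base, with test peptide, drug or vehicle. Combinations used various doses of the test peptide with TMZ or BCNU. Cells grew 2 weeks at 37 °C. Colonies were stained with MTT, counted and normalized to vehicle (%). Mean±s.d.; Student's t-test.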

LN229 cells [3] = experiment: Colony formation assay; assay type: cell-based, human; conditions: Figure 6e; for Colony numbers: drug alone, soft agar, 2 weeks
Summary of the method: as §1

LN-Z308 cells [4] = experiment: Cell viability assay; assay type: cell-based, human
Summary of the method: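 Cells (5 × 10^3/well) grown in DMEM/10% FBS were seeded in 96-well plates. Next day, medium was replaced with fresh medium containing test peptides (50 μM) or vehicle, for 16 h at 37 °C. For combinations, cells got various concentrations of the test peptide with TMZ (25 μM) or BCNU (50 μM). Viability was read by MTT. Mean±s.d., 3–4 independent experiments; Student's t-test.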

[5] = system: Akt signaling in LN-Z308 cells; experiment: Immunoblotting of Akt phosphorylation and downstream signaling; assay type: cell-based, human; conditions: peptide-treated cell lysates, dose-dependent, immunoblot, Figure 7b
LN229 cells [6] = experiment: Transwell; assay type: cell-based, human; conditions: synthetic peptide 50 μM, 16 h, Figure 6c
Summary of the method: (§2)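 Cells (1 × 10^5/well) were seeded in six-well plates and treated with test peptides (50 μM) for 16 h. Invasion through Matrigel was measured in a transwell system (8 μm pore polycarbonate membrane). Mean±s.d. of 3–4 independent experiments; Student's t-test.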

PIKE-A/Akt interaction [7] = target: T1, PIKE-A/Akt interaction (Homo sapiens, UniProt P31749+Q99490); experiment: In vitro binding assay, GST-PIKE-A; conditions: short synthetic peptides; Figure 5b
Summary of the method: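 Purified recombinant GST-PIKE-A (a.a. 1–356) was bound to glutathione beads and incubated, with test peptides, with lysates of HEK293 cells transfected with HA-Akt, 3 h at 4 °C. Bead-bound proteins were run on 10% SDS-PAGE and immunoblotted with anti-HA. GST proteins were verified by Coomassie staining.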

LN-Z308 cells [8] = experiment: Transwell; assay type: cell-based, human; conditions: synthetic peptide 50 μM, 16 h, Figure 6c
Summary of the method: as §2

PIKE-A/Akt interaction [9] = target: T1, PIKE-A/Akt interaction; experiment: ELISA-based protein interaction assay; assay type: binding; conditions: peptide 10 μM; Figure 5c
PIKE-A/Akt interaction [10] = target: T1, PIKE-A/Akt interaction; assay type: binding
Summary of the method: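 HEK293 cells were co-transfected with GST-PIKE-A and HA-Akt. After 40 h, lysates were collected and GST-PIKE-A was pulled down on glutathione beads in the presence of test peptides. Bound HA-Akt was detected by anti-HA immunoblot. GST-PIKE-A was verified with anti-GST-HRP.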

LN-Z308 cells [11] = experiment: Cell migration, wound-healing assay; assay type: cell-based, human; conditions: synthetic peptide 50 μM, 10 h, Figure 6b
Summary of the method: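 LN-Z308 monolayers were grown to confluence in six-well plates and scratched with a pipette tip, then washed to remove nonadherent cells. Medium containing test peptides (50 μM) or DMSO was added at 0 h, and cells were incubated 10 h. Wound area was imaged by light microscopy. % wound healed = 100-[(final area/initial area) × 100%]. Mean±s.d. of three or four independent experiments; Student's t-test.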

[12] = system: PIKE-A/Akt interaction in HEK293 cells; experiment: GST pull-down from co-transfected HEK293 cells treated with synthetic peptides; assay type: cell-based; conditions: sp2 50 μM, Figure 5f
Summary of the method: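 HEK293 cells were co-transfected with GST-PIKE-A and HA-Akt, then treated with 50 μM test peptide in culture medium for various times up to 24 h. GST-PIKE-A was pulled down on glutathione beads, and associated HA-Akt was detected by anti-HA immunoblot.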

[13] = synthetic peptide 50 μM, 16 h, Figure 6a
[14] = sp2 various concentrations + TMZ 25 μM, 16 h, Figure 6d
[15] = various concentrations of sp2, 16 h, Figure 6d

T1 sequence (Q99490 1-836 isoform Q99490-2): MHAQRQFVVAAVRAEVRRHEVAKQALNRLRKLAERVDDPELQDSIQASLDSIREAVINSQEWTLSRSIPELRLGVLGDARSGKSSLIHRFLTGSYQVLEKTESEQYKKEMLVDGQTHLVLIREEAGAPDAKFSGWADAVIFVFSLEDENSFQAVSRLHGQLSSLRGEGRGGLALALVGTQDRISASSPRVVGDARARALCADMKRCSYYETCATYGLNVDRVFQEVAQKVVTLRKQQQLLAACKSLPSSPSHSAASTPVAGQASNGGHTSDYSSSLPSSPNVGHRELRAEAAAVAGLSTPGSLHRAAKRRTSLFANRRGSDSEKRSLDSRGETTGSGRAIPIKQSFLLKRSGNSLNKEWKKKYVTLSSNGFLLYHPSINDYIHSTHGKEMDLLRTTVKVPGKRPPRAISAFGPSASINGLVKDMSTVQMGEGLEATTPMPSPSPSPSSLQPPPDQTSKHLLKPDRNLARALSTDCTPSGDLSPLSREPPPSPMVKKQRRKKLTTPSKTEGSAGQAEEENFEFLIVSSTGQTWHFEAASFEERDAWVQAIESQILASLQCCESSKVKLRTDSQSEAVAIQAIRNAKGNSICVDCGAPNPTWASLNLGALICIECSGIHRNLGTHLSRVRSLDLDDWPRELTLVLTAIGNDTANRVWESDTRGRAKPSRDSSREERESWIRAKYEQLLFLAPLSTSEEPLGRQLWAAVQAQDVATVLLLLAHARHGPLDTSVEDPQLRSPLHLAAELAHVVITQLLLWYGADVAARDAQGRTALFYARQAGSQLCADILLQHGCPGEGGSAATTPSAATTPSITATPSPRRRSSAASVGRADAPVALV
T1 sequence (P31749 whole entry): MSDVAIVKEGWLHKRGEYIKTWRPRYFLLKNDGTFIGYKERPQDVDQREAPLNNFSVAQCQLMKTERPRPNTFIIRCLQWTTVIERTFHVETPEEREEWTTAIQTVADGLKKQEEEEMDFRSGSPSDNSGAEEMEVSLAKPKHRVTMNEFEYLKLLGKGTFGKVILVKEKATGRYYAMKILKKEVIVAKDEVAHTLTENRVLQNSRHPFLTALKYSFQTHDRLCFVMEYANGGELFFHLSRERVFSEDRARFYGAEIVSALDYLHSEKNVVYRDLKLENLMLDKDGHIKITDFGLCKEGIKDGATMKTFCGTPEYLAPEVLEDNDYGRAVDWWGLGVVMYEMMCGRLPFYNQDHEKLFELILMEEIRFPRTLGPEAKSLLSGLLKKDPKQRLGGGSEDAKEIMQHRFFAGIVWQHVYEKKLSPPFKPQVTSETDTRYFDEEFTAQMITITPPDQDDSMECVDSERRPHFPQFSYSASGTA

## O=NN(CCCl)C(=O)NCCCl [BCNU, Carmustine, reference compound]
LN229 cells [1]; BCNU 50 μM, 24 h, after 40 h plasmid transfection, Figure 4c
  Cell viability (MTT): reduced cell viability regardless of peptide transfection
LN-Z308 cells [2]; Figure 6e
  Colony numbers: decreased the colony numbers
LN229 cells [3]
  Colony numbers: decreased the colony numbers

## Cn1nnc2c(C(N)=O)ncn2c1=O [TMZ, temozolomide, reference compound]
LN229 cells [1]; TMZ 25 μM, 16 h, Figure 6d
  Cell viability (MTT): potently decreased
LN229 cells [1]; TMZ 25 μM, 24 h, compared with vehicle, Figure 4c
  Cell viability (MTT): modest effect in repressing LN229 cell viability
LN-Z308 cells [2]; Figure 6e
  Colony numbers: decreased the colony numbers
LN229 cells [3]
  Colony numbers: decreased the colony numbers
LN-Z308 cells [4]; TMZ 25 μM, 16 h, Figure 6d
  Cell viability (MTT): potently decreased

## DARSG [sp4]
[5]
  Akt T308 and S473 phosphorylation: no effect on Akt phosphorylation
LN229 cells [6]
  Invasive activity: did not significantly affect
PIKE-A/Akt interaction [7]
  Interaction between a fragment of PIKE-A (1–356 a.a.) and Akt: decreased the interaction
LN-Z308 cells [8]
  Invasive activity: did not significantly affect
PIKE-A/Akt interaction [9]
  Disruption of the interaction between PIKE-A and Akt (ELISA, RLU): failed to block the PIKE-A/Akt interaction
LN-Z308 cells [4]; [13]
  Cell viability (MTT): no effect

## DARSGKSSLIHRFLTGSYQ [PP2]
PIKE-A/Akt interaction [9]
  Disruption of the interaction between PIKE-A and Akt (ELISA, RLU): failed to block the PIKE-A/Akt interaction
PIKE-A/Akt interaction [10]; peptide up to 10 μM, Figure 2f
  Inhibition of the PIKE-A/Akt interaction, GST pull-down: did not demonstrate an inhibitory effect

## LKKDPK [sp9]
PIKE-A/Akt interaction [7]
  Interaction between a fragment of PIKE-A (1–356 a.a.) and Akt: decreased the interaction

## PELRLGVL [sp2]
LN229 cells [1]; [14]
  Cell viability (MTT), co-treatment of sp2 with TMZ: inhibitory trend was similar
LN229 cells [1]; [13]
  Cell viability (MTT): not in LN229 cells
LN229 cells [1]; [15]
  Cell viability (MTT), sp2 alone: not as evident as in LN-Z308 cells
[5]
  Akt T308 and S473 phosphorylation: diminished
LN-Z308 cells [2]; 50 μM sp2 + TMZ or BCNU, Figure 6e
  Colony formation inhibitory effect of TMZ and BCNU on co-treatment with sp2: substantially increased
LN-Z308 cells [2]; summary statement of Figure 6
  Colony formation, sp2: strongly inhibits
LN229 cells [6]
  Invasive activity: strongly inhibited the invasive activity
PIKE-A/Akt interaction [7]
  Interaction between a fragment of PIKE-A (1–356 a.a.) and Akt: decreased the interaction
LN-Z308 cells [8]
  Invasive activity: strongly inhibited the invasive activity
LN-Z308 cells [11]
  Cell migration: strongly inhibits
LN229 cells [3]; sp2 + TMZ or BCNU
  Colony formation inhibitory effect of TMZ and BCNU on co-treatment with sp2: additive trend also applied
[12]; 24 h in cell culture medium
  Inhibition of PIKE-A binding to Akt at 24 h: lost its suppressive activity
[12]; time course
  Time at which inhibition of PIKE-A binding to Akt was seen: 4 h
  Time of peak inhibition of PIKE-A binding to Akt: 16 h
PIKE-A/Akt interaction [10]; GST pull-down as in Figure 2, Figure 5e
  Inhibitory effect on the PIKE-A/Akt interaction, GST pull-down: inhibited the binding
LN-Z308 cells [4]; [14]
  Cell viability (MTT), co-treatment of sp2 with TMZ: additive effect
LN-Z308 cells [4]; [13]
  Cell viability (MTT): selectively decreased LN-Z308 cell viability
LN-Z308 cells [4]; [15]
  Cell viability (MTT), sp2 alone: suppressive activity of sp2 on LN-Z308 cell viability, which occurred in a dose-dependent manner

## TGSYQ [sp6]
LN229 cells [1]; [13]
  Cell viability (MTT): not in LN229 cells
LN229 cells [6]
  Invasive activity: did not significantly affect
PIKE-A/Akt interaction [7]
  Interaction between a fragment of PIKE-A (1–356 a.a.) and Akt: decreased the interaction
LN-Z308 cells [8]
  Invasive activity: did not significantly affect
PIKE-A/Akt interaction [9]
  Disruption of the interaction between PIKE-A and Akt (ELISA, RLU): failed to block the PIKE-A/Akt interaction
LN-Z308 cells [4]; [13]
  Cell viability (MTT): selectively decreased LN-Z308 cell viability
